Data as given in ChEMBL document CHEMBL3871266, “Synthesis and cytotoxic activity of novel A-ring cleaved ursolic acid derivatives in human non-small cell lung cancer cells” (Eur J Med Chem, 2016).

Experiments:
NCI-H460 = assay: Induction of autophagy in human NCI-H460 cells expressing CTR5 gene assessed as acidic vesicular organelle formation measured after 72 hrs by acridine orange dye based flow cytometry (reference value: 91.2%); format: functional
In short: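 H460 CTR5 cells plated in 6-well plates (0.095 × 10⁵ cells/well, RPMI-1640 with 10% FBS) and treated 24 h later with vehicle (0.15% DMSO), drug at 3 or 4 μM, or medium alone for 72 h. Bafilomycin A1 was added to the untreated well 30 min before staining as negative control. Cells were stained with acridine orange for 15 min at 37°C in the dark. Flow cytometry read the red/green (FL3/FL1) ratio; three independent experiments.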

[1] = Cytotoxicity against human NCI-H322 cells assessed as reduction in cell viability measured after 72 hrs by CellTiter-Blue cell viability assay; format: functional, cell-based
In short: (§1)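 Monolayer cultures in RPMI-1640 with 10% FBS at 37°C, seeded at 850 (H460 CTR5), 660 (H460 LKB1+/+) or 1780 (H322) cells/well so that the end point reaches 70–80% confluence. Treated 72h; vehicle 0.15% DMSO. CellTiter-Blue added until colour change (50–60, 80–90 or 100–120 min respectively), fluorescence read at 590 nm. IC50 by nonlinear regression; three independent experiments.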

[2] = Cytotoxicity against human LKB1-positive NCI-H460 cells assessed as reduction in cell viability measured after 72 hrs by CellTiter-Blue cell viability assay; format: functional, cell-based; in short: as §1
[3] = Cytotoxicity against human NCI-H460 cells expressing CTR5 gene assessed as reduction in cell viability measured after 72 hrs by CellTiter-Blue cell viability assay; format: functional, cell-based; in short: as §1
[4] = Cytotoxicity against human NCI-H322 spheroids assessed as reduction in cell viability measured after 96 hrs by CellTiter-Glo luminescence viability assay; format: functional; settings: NCI-H322, 96 h
In short: (§2)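 Spheroids grown in round-bottom ultralow-attachment wells, 495 (H460 CTR5) or 650 (H322) cells/well. Drug exposure 96h with DMSO vehicle. CellTiter-Glo added, shaken 20 min, left 10 min, then luminescence read. IC50 by nonlinear regression; three independent experiments.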

[5] = Cytotoxicity against human NCI-H460 spheroids expressing CTR5 gene assessed as reduction in cell viability measured after 96 hrs by CellTiter-Glo luminescence viability assay; format: functional, cell-based; settings: NCI-H460, 96 h; in short: as §2
[6] = Homo sapiens, NCI-H322, 72 h, read-out: IC50
[7] = Homo sapiens, NCI-H460, 72 h, read-out: IC50

Row | SMILES | Activity (NCI-H460) [%] | IC50 [1, 6] [µM] | IC50 [2, 7] [µM] | IC50 [3, 7] [µM] | IC50 [4] [µM] | IC50 [5] [µM] | IC50 ([1]; nci-h322) | IC50 ([2]; nci-h460) | IC50 ([3]; nci-h460)
1 | CO/C1=C\C(C)=C\[C@@H](C)[C@@H](O)[C@@H](C)C/C(C)=C/C=C/[C@H](OC)[C@@H]([C@@H](C)[C@@H](O)[C@H](C)[C@@]2(O)C[C@@H](O)[C@H](C)[C@@H](C(C)C)O2)OC1=O [BAFILOMYCIN A1] | 100 |  |  |  |  |  |  |  | 
2 | C=C(C)[C@@H]1CC[C@]2(C)[C@H](C[C@@H](F)C34OC(=O)[C@@]5(CC[C@@H](C)[C@H](C)[C@@H]35)CC[C@]42C)[C@@]1(C)CCC(=O)Nc1ccccc1 |  | > 50 | > 50 | > 50 |  |  |  |  | 
3 | C=C(C)[C@@H]1CC[C@]2(C)[C@H](C[C@@H](F)C34OC(=O)[C@@]5(CC[C@@H](C)[C@H](C)[C@@H]35)CC[C@]42C)[C@@]1(C)CCC(=O)NCc1ccc(C)cc1 |  | > 50 | > 50 | > 50 |  |  |  |  | 
4 | C=C(C)[C@@H]1CC[C@]2(C)[C@H](C[C@@H](F)C34OC(=O)[C@@]5(CC[C@@H](C)[C@H](C)[C@@H]35)CC[C@]42C)[C@@]1(C)CCC(=O)NCC |  | 7.3 | 7.8 | 5.3 | 11.6 | 5.7 |  |  | 
5 | C[C@H]1[C@H](C)CC[C@@]23CC[C@]4(C)C(OC2=O)([C@H](F)C[C@@H]2[C@@]5(C)CCC(=O)OC(C)(C)[C@@H]5CC[C@]24C)[C@H]13 |  |  |  |  |  |  | Nd(Insoluble) | Nd(Insoluble) | Nd(Insoluble)
6 | C=C(C)[C@@H]1CC[C@]2(C)[C@H](C[C@@H](F)C34OC(=O)[C@@]5(CC[C@@H](C)[C@H](C)[C@@H]35)CC[C@]42C)[C@@]1(C)CCC(=O)NCCc1ccccc1OC |  | > 50 | > 50 | > 50 |  |  |  |  | 
7 | C=C(C)[C@@H]1CC[C@]2(C)[C@H](C[C@@H](F)C34OC(=O)[C@@]5(CC[C@@H](C)[C@H](C)[C@@H]35)CC[C@]42C)[C@@]1(C)CCC(=O)NCCc1ccccc1 |  | > 50 | > 50 | > 50 |  |  |  |  | 
8 | C[C@H]1[C@H](C)CC[C@]2(C(=O)O)CC[C@]3(C)C(=CC[C@@H]4[C@@]5(C)CC[C@H](O)C(C)(C)[C@@H]5CC[C@]43C)[C@H]12 [URSOLIC ACID] |  | 15.3 | 21.1 | 14.8 | 18.2 | 30.8 |  |  | 
9 | C=C(C)[C@@H]1CC[C@]2(C)[C@H](C[C@@H](F)C34OC(=O)[C@@]5(CC[C@@H](C)[C@H](C)[C@@H]35)CC[C@]42C)[C@@]1(C)CCC(=O)NCc1ccc(F)cc1 |  | > 50 | > 50 | > 50 |  |  |  |  | 
10 | C=C(C)[C@@H]1CC[C@]2(C)[C@H](C[C@@H](F)C34OC(=O)[C@@]5(CC[C@@H](C)[C@H](C)[C@@H]35)CC[C@]42C)[C@@]1(C)CCC(=O)NC |  | 6.8 | 6.7 | 4.5 | 12.1 | 3 |  |  | 
11 | C=C(C)[C@@H]1CC[C@]2(C)[C@H](C[C@@H](F)C34OC(=O)[C@@]5(CC[C@@H](C)[C@H](C)[C@@H]35)CC[C@]42C)[C@@]1(C)CCC(=O)O |  | > 50 | > 50 | > 50 |  |  |  |  | 
12 | C[C@H]1[C@H](C)CC[C@@]23CC[C@]4(C)C(OC2=O)([C@H](F)C[C@@H]2[C@@]5(C)CCC(=O)NC(C)(C)[C@@H]5CC[C@]24C)[C@H]13 |  | > 25 | 13.5 | > 25 |  |  |  |  | 
13 | C[C@H]1[C@H](C)CC[C@@]23CC[C@]4(C)C(OC2=O)([C@H](F)C[C@@H]2[C@@]5(C)CC[C@H](O)C(C)(C)[C@@H]5CC[C@]24C)[C@H]13 |  | 14.3 | 18.7 | 19.3 |  | 19.5 |  |  | 
14 | C=C(C)[C@@H]1CC[C@]2(C)[C@H](C[C@@H](F)C34OC(=O)[C@@]5(CC[C@@H](C)[C@H](C)[C@@H]35)CC[C@]42C)[C@@]1(C)CCC#N |  | > 17 | > 17 | > 17 |  |  |  |  | 
15 | C=C(C)[C@@H]1CC[C@]2(C)[C@H](C[C@@H](F)C34OC(=O)[C@@]5(CC[C@@H](C)[C@H](C)[C@@H]35)CC[C@]42C)[C@@]1(C)CCC(N)=O |  | 24.1 | 21.8 | 23 |  |  |  |  | 
16 | C=C(C)[C@@H]1CC[C@]2(C)[C@H](C[C@@H](F)C34OC(=O)[C@@]5(CC[C@@H](C)[C@H](C)[C@@H]35)CC[C@]42C)[C@@]1(C)CCC(=O)NCCc1cccc(Cl)c1 |  | > 50 | > 50 | > 50 |  |  |  |  | 
17 | C[C@H]1[C@H](C)CC[C@@]23CC[C@]4(C)C(OC2=O)([C@H](F)C[C@@H]2[C@@]5(C)CCC(=O)C(C)(C)[C@@H]5CC[C@]24C)[C@H]13 |  | > 50 | > 50 | > 50 |  |  |  |  | 
